Measured values as given in the array DNA melting data of Ke et al. (doi:10.1101/2024.01.08.574731).

Assays:
[1] = folding enthalpy; higher = less favourable; fluorescence melt of hairpins on a sequencing array, two-state fit; conditions: sodium 0.088 M
Method in brief: (§1)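 Two-state fits, bootstrapped, provided melting temperature and folding enthalpy from Cy3 fluorescence normalised to pre-quench Cy3 and to control constructs. Library hairpins with annealed Cy3 and quencher oligos were imaged on a sequenced MiSeq flow cell in 50 mM Na-HEPES pH 8.0, 25 mM NaCl, at 2.5 °C intervals up to 60 °C. Four replicates were combined with inverse-variance weighting. A 9.35 °C upward shift was applied to fitted temperatures to match UV melts.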

[2] = melting temperature; fluorescence melt of hairpins on a sequencing array, two-state fit, raised by 9.35 °C to match UV melts; conditions: sodium 0.088 M
Method in brief: as §1

Row | Sequence | folding enthalpy [1] [kcal/mol] | Tm [2] [°C]
1 | GCGACTATTCGC ((((....)))) | -19.3 | 47.4
2 | GCGACGCGAAAGCCTAGC ((.(.((....)).).)) | -18.9 | 43.5
3 | CGACCGGAAACGGCTCG ((((((....))).))) | -28.8 | 48.2
4 | GCTGTGCGAAAGCGAAGC (((..((....))..))) | -17.9 | 52.6
5 | GTCATCGAAAGATTAGAC ((((((....)))..))) | -14 | 32.2
6 | GGTGAGGGAAACTTCGCC ((.((.(....).)).)) | -23.7 | 35.7
7 | GCGGGCGAAAGCCGACGC ((((((....)))..))) | -19.9 | 61.9
8 | CGTCCGGAAACGGAACG ((((((....))).))) | -24.9 | 49.9
9 | GTAAGCGGAAACGCTTGC (.(((((....))))).) | -22.7 | 54.1
10 | GATCAATGAGTTGATC ((((((....)))))) | -37.1 | 48.4
11 | GCAGTAGGAAACTACTGC (((((((....))))))) | -54 | 64.6
12 | GATCCATCCGTGGATC ((((((....)))))) | -46.6 | 52.9
13 | GATCCGGGAAACCAGATC ((((.((....)).)))) | -27.8 | 35.6
14 | GAGAGAGGAAACTCCCTC (((.(((....))).))) | -22.1 | 28.6
15 | GTCCGCGAAAGCGAGAC ((((((....))).))) | -14.2 | 59.2
16 | GATCTTCCAAAAGATC ((((((....)))))) | -32 | 41.7
17 | GGGTGAGGAAACTCGCTC (.(.(((....))).).) | -21.6 | 38.1
18 | GACGGCGAAAGCCAGGTC ((((((....)))..))) | -16.5 | 46.6
19 | GCGAGAGGAAACTTTCGC ((((.((....)).)))) | -33.8 | 48.8
20 | GGTCCAGGAAACTAGACC ((((.((....)).)))) | -29.7 | 35.7
21 | GCATCCGAAAGGAATTGC ((((((....)))..))) | -20.2 | 36.9
22 | GTGTCCGGAAACAGACAC (((((.(....).))))) | -30.1 | 44.9
23 | GGCATCGAAAGATCTGCC ((((((....)))..))) | -24.9 | 39.6

Row | Sequence | folding enthalpy [1] [kcal/mol] | Tm [2] [°C]
24 | GATTGTGGAAACACAGTC ((.((((....)))).)) | -26.4 | 42.6
25 | GGTACAGGAAACTGTATC (.(((((....))))).) | -28.6 | 43.4
26 | GTGCCAGGAAACTGACAC (((.(((....))).))) | -35.5 | 47.5
27 | CAATGGAAACATTG (((((....))))) | -26 | 40.6
28 | GCCACACCGAAAGGTGGC (((..(((....)))))) | -12.3 | 55.6
29 | GACTGTGGAAACATGGTC (((..((....))..))) | -28.7 | 37.9
30 | GAAGTTGGAAACAATTTC (((.(((....))).))) | -20.4 | 35
31 | GATCGGATGCCGATC ((((((...)))))) | -19 | 63
32 | GCACGCGAAAGCGGATGC ((((((....)))..))) | -15 | 54.9
33 | GCATGGCGAAAGCCCGGC ((..(((....)))..)) | -15.7 | 43.3
34 | GAGATGGGAAACCATCCC (.(((((....))))).) | -13.1 | 38.7
35 | GGATACGCGAAAGCGTCC (((..(((....)))))) | -8.9 | 33
36 | GATATCCGAAAGGAGATC (((.(((....))).))) | -33.1 | 49.9
37 | GCCGACGAAAGTCCGGGC ((((((....)))..))) | -24.4 | 53
38 | GAAAGCCGAAAGGCCTTC (((.(((....))).))) | -14.4 | 41.4
39 | GCTCGACGAAAGTCAGC (((.(((....)))))) | -19.3 | 51.6
40 | GAGCTGGAAACAGCTC ((((((....)))))) | -26 | 67.6
41 | GCTAAGCGAAAGCGTGGC ((.(.((....)).).)) | -16.1 | 57.1
42 | GGCCAAGGAAACTTAGCC (((.(((....))).))) | -24.7 | 36.3
43 | GTCTTCGAAAGAAGAC ((((((....)))))) | -30.3 | 62.4
44 | GCCAGGAAACTGGC (((((....))))) | -38.2 | 63.2
45 | GCTGATCGAAAGATAGC (((.(((....)))))) | -23.1 | 41.5
46 | GCTGTCGAAAGACTTAGC ((((((....)))..))) | -19.9 | 43

Row | Sequence | folding enthalpy [1] [kcal/mol] | Tm [2] [°C]
47 | GATCGTGGTCACGATC ((((((....)))))) | -41.9 | 57.7
48 | CGGACCGGAAACGGCCCG (((.(((....))).))) | -39.9 | 56.4
49 | GATCCGTACCCGGATC ((((((....)))))) | -39 | 56.4
50 | GCACTAGGAAACTGGTGC ((((.((....)).)))) | -34.5 | 52.9
51 | GCAGGTGGAAACATCTGC ((((.((....)).)))) | -37.8 | 52.9
52 | ATTTGGAAACAAAT (((((....))))) | -12.8 | 34.4
53 | GAGTCCGAAAGGATTCTC ((((((....)))..))) | -24.4 | 50.6
54 | GATCATGTTGATGATC ((((((....)))))) | -41.2 | 48.4
55 | GATCTTAGTAAGATC ((((((...)))))) | -27.6 | 42.5
56 | GCGATGCGAAAGCAGTGC ((..(((....)))..)) | -22.7 | 58.3
57 | GTGCACGGAAACGTGCGC (.(((((....))))).) | -14.7 | 63.9
58 | GGTGTTGGAAACAACGCC ((.((((....)))).)) | -36.1 | 57.3
59 | GCGAGTGTCGC ((((...)))) | -13.9 | 47
60 | GCTCAGCGAAAGCCTAGC (((..((....))..))) | -19.7 | 36.1
61 | GTGGAGCGAAAGCTACAC (((.(((....))).))) | -30.8 | 68.2
62 | GTGAAGGAAACTTCAC ((((((....)))))) | -32.5 | 54.1
63 | GTACCTGGAAACAGGTGC (.(((((....))))).) | -28.1 | 52.4
64 | GCTTCGCGAAAGCAACGC ((.(.((....)).).)) | -10 | 29.2
65 | GAGCCCACGAAAGTGCTC (((..(((....)))))) | -16 | 35.8
66 | GTCAGTGGAAACGCTGAC (((((.(....).))))) | -40.5 | 54.2
67 | GCTGTGCGAAAGCATGGC ((..(((....)))..)) | -22.4 | 59.5
68 | GCGTTCTTACGC ((((....)))) | -27 | 52.8
69 | GAAACCGAAAGGTTTTTC ((((((....)))..))) | -15.6 | 48.8
